Sequences and labels used below:
B1: tRNA (parent)
chain: GUUCCGUUGGCGUAAUGGUAACGCGUCUCCCUCCUAAGGAGAAGACUGCGGGUUCGAGUCCCGUACGGAACG

Fewer inactive variants are shown than the library holds.

The variants in this data set derive from B1. Kind of data set: yeast fitness relative to wild type (ratio to wild type); higher = fitter; tRNA-Arg(CCU), competitive growth, 37 C, YPD. An outline of the steps: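 Variants of the tRNA-Arg(CCU) gene, chemically synthesised with a 3% per-site mutation rate at 69 sites, were placed at the native genomic locus in Saccharomyces cerevisiae. The pooled strains were competed in YPD at 37°C for 24 hours in six parallel replicates. Gene amplicons from the start population and from each end population were read by 100-nucleotide paired-end sequencing. Darwinian fitness relative to wild type came from changes in genotype frequencies; genotypes needed ≥ 100 starting reads, and estimates < 0.5 were set to 0.5.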
Regarding U8C A20G C34G C66U, the yeast fitness is 0.696.
Under G9C A14G A57U C60A C61G stands not above 0.5; under C5U G48A C55U A65C, 0.556; under C5U C62U, 1.03.
With C4G A15U A40C, the yeast fitness is not above 0.5.
As for C11G C33G A69U, the figure is not above 0.5.
In the case of U16A C22G, the yeast fitness came out at 0.989.
Under U28G G38A C60G A65C A69C stands 0.618; under G39A C62U, 1.05; under C5A G10A U35C C49A, not above 0.5.
Regarding C11G C31G, the yeast fitness is 0.555.
For C4A A20C G50C A65C, the yeast fitness was not above 0.5.
As for G17A U19C, the figure is 0.95; as for U19C C29G, 0.578; as for C24U A40G, 0.72.
As for A21U C33G C55U, the figure is not above 0.5.
As for U3C A20U C30G C33U G58C, the figure is not above 0.5; as for C5G A42C U54G, not above 0.5.
C11U G18C A43C G52A: the yeast fitness is not above 0.5.
Turning to U3G A15G A21U C24U G38A C61G C66U A69U, the yeast fitness was not above 0.5.
As for U13A A20G A21U A40U, the figure is not above 0.5.
As for C11U C22G U28A C31G C55A G68C, the figure is not above 0.5; as for G10C C34G G56C, 0.52.
Under G10A C62U C66U stands 0.617; under G10A C29U C31U G48C U54A, not above 0.5; under C5A U7C A65C, not above 0.5.
As for G12C A15U G25A, the yeast fitness stood at 0.696.
As for U19G A37G C66U, the figure is 0.639; as for C30U C33U, 0.669; as for C30G C34G G39C A69C, not above 0.5.
Under C31U C33U C34G A40C A69C stands not above 0.5; under G12C A20U C22A, 0.927; under U19A C24U G38A U54C C62U C66A, not above 0.5.
Take A40G C62U: the yeast fitness was 0.715.
Turning to G51A C55G, the yeast fitness was 0.648.
As for G25C A43C C49U, the figure is 0.632; as for C55G C62A, 0.619.
Take G10C G56C: the yeast fitness came to 0.553.
On to G48A G52C U54C, for which the yeast fitness is 0.542.
As for C33U A42G C46A, the figure is 0.644.
As for G9A U26G A57U, the figure is 0.631.
Under C5A C33A A40C G41A U59A U64A C66G stands 0.584; under U19A U59G, 0.793; under C5G C31A A36C A43C C55G, 1.06.
Turning to U2C C27G, the yeast fitness was 0.748.
A21G C22U G63A: the yeast fitness is 0.572.
Under A21C G23A G52C A57C stands not above 0.5; under C5U A43C, 0.813; under G9A A20G C62U, 0.736.
Under U2C C49U stands 0.808; under C27G U28G, 0.522; under C46A G48A U64G, 0.951.
As for C5U A14C A70U, the figure is not above 0.5; as for C11U U28C C29G C60A, not above 0.5; as for U2A C5G, 0.728.
As for G18A C46A G63C, the yeast fitness was determined as 0.604.
As for C31U U53G C61G A70U, the figure is not above 0.5; as for G23A C31U, 0.731.
As for G25C C61A C66U, the figure is not above 0.5; as for C11A C31A G44C A65C, not above 0.5; as for U2C C22G G51C A70G, not above 0.5.
As for C27A G52A U54A, the figure is not above 0.5.
Take G12C U28A C66U G68A: the yeast fitness is not above 0.5.
Under C24A C30U A45G U54C A57U C62U stands 0.548; under A20G C24U C33U A43C C55A U59C, 0.539.
Under U8C C22A A36C G63A G67C stands not above 0.5; under U2A C55A A69U, not above 0.5.
Under C27U G41A G58C A69C stands 0.645; under A20U G25C A37G C60G C61G, 0.561; under G9C U32A C55U A57U, not above 0.5.
As for G23A A42U C61G U64A, the yeast fitness was not above 0.5.
Under C30U C49U G52A stands 0.584; under U2C U3C G25C C27G, not above 0.5; under A15G A36G A70C, 0.674.
As for C55A C61U G68A A70G, the figure is not above 0.5; as for A21G C29G C62U, 0.651.
As for U26C G48C, the figure is 0.86; as for C5U A43G G48A, 0.678.
With C11G A15U C24G A40G G51A C60U G67A, the yeast fitness is not above 0.5.
In the case of C22U G39C G48C, the yeast fitness was found to be 0.516.
As to A43U A45G, the yeast fitness was determined as 0.852.
As for G18U C30U C49G, the figure is not above 0.5; as for U19C C49A C55U, not above 0.5.
In the case of G17A C30G A45G A65U, the yeast fitness is not above 0.5.
As for A14C U16A U26C C66U A69C, the figure is not above 0.5; as for A14G G56C, 0.611; as for A14C A15U G17A C27U U32C U35G, not above 0.5.
Under A45C G51A C55A stands 0.516.
For C24U A57G A65U, the yeast fitness is 0.513.
On to C4U A15G, for which the yeast fitness was 0.997.
Under C24G G25A C31G stands 0.703; under C27U U32C C62G, not above 0.5; under A21U A36U G58A, not above 0.5.
Under U7C U16C A21U C22A C49U G50C A69U stands not above 0.5; under U8C G9C A37U G38A G39A, not above 0.5.
Under U47A stands 0.99.
For the variant G25C C29A A65U, the yeast fitness stood at 0.558.
Under G9A A21G A40G A43C U54A stands not above 0.5; under G6A A36G A43C A69C, not above 0.5; under G9A A45C C49U, 0.643.
Under U16A G58A G67U stands not above 0.5; under C11A A45U G50U U54C U64A, not above 0.5; under U2G U32C A40G, not above 0.5.
For the variant A20G C33G G56A A65C, the yeast fitness was not above 0.5.
Under C4U C11U U13C C33G A40C stands not above 0.5; under G12A A40U A45G C60A, not above 0.5.
As for G50C C55G C60A, the yeast fitness came to 0.63.
Under U3A C5U C31G A57G stands not above 0.5; under C22G G23A C46U A57G, not above 0.5; under A37C G48A, 0.779.
As for G25C G48A, the figure is 0.951; as for U3G C4U C22A, not above 0.5; as for G9A U16C, 1.05.
With C4U C33A A42G, the yeast fitness is not above 0.5.
As for C31A C46U G67U, the figure is 0.684; as for C27U C46A G50A, 0.73.
In the case of G6A G10A G39C A70C, the yeast fitness is not above 0.5.
For C5G A14U C24G A70U, the yeast fitness is not above 0.5.
Under C29G A37G A70G stands 0.562; under C5U U32C G39A C60U C61G G68C, not above 0.5; under C30G G51C G56U, 0.628.
Turning to U3A C5G C11U C24A C30U A70G, the yeast fitness is not above 0.5.
Under C5G G56A stands 0.975; under A15C G25C C29U U35C A43U A70U, not above 0.5.
Under C24A A36U C55A stands not above 0.5; under A15G U54G C55U, 0.561.
Take C11U C33U G48A: the yeast fitness was determined as 0.58.
Under A21C C61A G68A stands 0.515; under U2C C4A U28C G44C, 0.601.
Take G25A A37U A40C: the yeast fitness was found to be 0.68.
In the case of C11G C24U U28C, the yeast fitness was not above 0.5.
As for A42U A45U C60U A65C, the figure is not above 0.5.
For the variant A20G C24G C30G, the yeast fitness is not above 0.5.
As for C22A G48A G51A, the figure is 0.582.
Under G17A C30U A42C stands not above 0.5; under G9A U13A A65G C66U, not above 0.5.
In the case of A37U G44A C66U, the yeast fitness was found to be 0.535.
As for G39C A43C A45G C60G, the yeast fitness is not above 0.5.
As for A14C U19G U32A G52C, the figure is not above 0.5; as for C22A C55A A57U, not above 0.5.
Under C27G A70C stands 0.786.
As for C66A A70G, the figure is 0.764.
For the variant G6A G39A U53A, the yeast fitness was not above 0.5.
As for U3G C4U U35A G58A G67A, the figure is not above 0.5; as for A14G C22G U35A, 0.61; as for C22G G41C, 0.814.
As for C5U G10A G12A U53A, the figure is not above 0.5.
Take C30G C46G: the yeast fitness stood at 0.693.
Under C11G U28C G39A C60A G67A stands not above 0.5; under U35C G50A C55U, not above 0.5; under C62G A65G A70U, not above 0.5.
Under C34G G56A stands 0.639.
As for C24U G67U, the figure is 0.869; as for C4G A36U C66G, not above 0.5; as for U3A A42G G52C A57G, not above 0.5.
Turning to A14G C34G C60G A70C, the yeast fitness is not above 0.5.
As for C5U C30A C33G A42C C62A, the figure is not above 0.5; as for C5A G51C G63C A65C, not above 0.5; as for A14G C30U A45U, 0.675.
As to U3C G6A U54C C61G, the yeast fitness is not above 0.5.
As for G9A C22U C30A C49A C55A C62U C66U, the figure is not above 0.5; as for C4G U7A U19C A20C C24U U53C, not above 0.5; as for C4U G12A A45C C49U, not above 0.5.
On to C11U U19A G63C, for which the yeast fitness amounted to 0.53.
Under C22U C61A C66U stands not above 0.5; under A14U A20C U59C, not above 0.5; under C30G C33U C49U, 0.556.

For the origin of these results see the RNAGym collection of RNA variant scans (doi:10.1126/science.aae0568).
